Experimental data: ChEMBL document CHEMBL4308848, “Molecular Basis for the N-Terminal Bromodomain-and-Extra-Terminal-Family Selectivity of a Dual Kinase-Bromodomain Inhibitor” (J Med Chem, 2018)
pIC50, pKd: −log10 of the molar value. The source made the active and inactive calls. No cut-off for these calls is given here.

Key:
[1] = target: T1, Bromodomain testis-specific protein (Homo sapiens, UniProt Q58F21)
[2] = target: T1, Bromodomain testis-specific protein; remark: listed apart in the source
[3] = target: T2, Bromodomain-containing protein 4 (Homo sapiens, UniProt O60885); test: Inhibition of BRD4 bromodomain 1 in human A549 cells assessed as reduction in TNFalpha-induced NFkappaB transcription at 1 to 25 uM after 8 hrs by bright-glo luciferase reporter gene assay relative to control; assay type: cell-based
Method in brief: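 A549-NF-κB-luc cells (DMEM, 10% FBS, hygromycin) were dosed with serial compound dilutions at 0.5% final DMSO. TNF-α (15 ng/mL final) was added 30 min after dosing. Bright-Glo luciferase luminescence was read 8 h later. Activity is expressed as percent NF-κB activity, as means ± SEM of three biological experiments, each with three technical replicates.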

[4] = target: SWI/SNF-related matrix-associated actin-dependent regulator of chromatin subfamily A member 4 (Homo sapiens) (UniProt P51532); test: Inhibition of human SMARCA4 expressed in HEK293 cells at 10 uM relative to control; assay type: cell-based
[5] = system: A549; test: Cytotoxicity against human A549 cells assessed as reduction in cell viability at 0.5 to 50 uM after 8 hrs by Alamar blue assay; assay type: cell-based; details: a549, 8 h
Method in brief: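 A549-NF-κB-luc cells in DMEM/10% FBS with hygromycin were dosed with serially diluted compound at 0.5% final DMSO. TNF-α (15 ng/mL final) was added 30 min after dosing, and viability was read by Alamar Blue in parallel with the 8 h luciferase read. Three biological × three technical replicates.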

[6] = target: T3, Bromodomain-containing protein 2 (Homo sapiens, UniProt P25440); test: Inhibition of BRD2 C-terminal bromodomain 2 (unknown origin) expressed in Escherichia coli Bl21(DE3) by alpha-screen assay
T3 sequence (P25440 whole entry): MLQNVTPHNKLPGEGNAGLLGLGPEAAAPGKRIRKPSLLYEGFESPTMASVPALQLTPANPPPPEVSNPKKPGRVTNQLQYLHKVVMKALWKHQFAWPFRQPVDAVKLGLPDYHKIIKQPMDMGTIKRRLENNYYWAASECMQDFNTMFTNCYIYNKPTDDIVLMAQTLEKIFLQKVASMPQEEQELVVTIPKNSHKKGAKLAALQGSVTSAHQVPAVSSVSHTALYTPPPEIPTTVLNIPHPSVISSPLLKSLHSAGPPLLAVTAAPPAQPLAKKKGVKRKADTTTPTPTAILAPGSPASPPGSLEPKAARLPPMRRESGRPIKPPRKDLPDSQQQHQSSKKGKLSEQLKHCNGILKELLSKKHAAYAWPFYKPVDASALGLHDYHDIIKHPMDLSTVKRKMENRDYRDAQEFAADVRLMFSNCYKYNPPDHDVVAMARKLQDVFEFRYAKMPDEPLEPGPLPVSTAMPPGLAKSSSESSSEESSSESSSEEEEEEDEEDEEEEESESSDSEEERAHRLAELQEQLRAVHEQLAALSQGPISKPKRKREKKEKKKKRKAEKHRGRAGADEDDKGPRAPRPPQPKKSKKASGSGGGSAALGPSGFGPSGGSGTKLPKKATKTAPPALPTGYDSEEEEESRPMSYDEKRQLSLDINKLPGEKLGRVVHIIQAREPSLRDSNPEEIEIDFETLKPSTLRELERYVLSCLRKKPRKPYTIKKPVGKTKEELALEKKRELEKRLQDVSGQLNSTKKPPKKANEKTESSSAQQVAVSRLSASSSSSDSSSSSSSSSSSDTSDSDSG

[7] = target: T3, Bromodomain-containing protein 2; test: Inhibition of BRD2 N-terminal bromodomain 1 (unknown origin) expressed in Escherichia coli Bl21(DE3) by alpha-screen assay
[8] = target: T4, Bromodomain-containing protein 3 (Homo sapiens, UniProt Q15059); test: Inhibition of BRD3 N-terminal bromodomain 1 (unknown origin) expressed in Escherichia coli Bl21(DE3) by alpha-screen assay
T4 sequence (Q15059 whole entry, the tested form may be a part): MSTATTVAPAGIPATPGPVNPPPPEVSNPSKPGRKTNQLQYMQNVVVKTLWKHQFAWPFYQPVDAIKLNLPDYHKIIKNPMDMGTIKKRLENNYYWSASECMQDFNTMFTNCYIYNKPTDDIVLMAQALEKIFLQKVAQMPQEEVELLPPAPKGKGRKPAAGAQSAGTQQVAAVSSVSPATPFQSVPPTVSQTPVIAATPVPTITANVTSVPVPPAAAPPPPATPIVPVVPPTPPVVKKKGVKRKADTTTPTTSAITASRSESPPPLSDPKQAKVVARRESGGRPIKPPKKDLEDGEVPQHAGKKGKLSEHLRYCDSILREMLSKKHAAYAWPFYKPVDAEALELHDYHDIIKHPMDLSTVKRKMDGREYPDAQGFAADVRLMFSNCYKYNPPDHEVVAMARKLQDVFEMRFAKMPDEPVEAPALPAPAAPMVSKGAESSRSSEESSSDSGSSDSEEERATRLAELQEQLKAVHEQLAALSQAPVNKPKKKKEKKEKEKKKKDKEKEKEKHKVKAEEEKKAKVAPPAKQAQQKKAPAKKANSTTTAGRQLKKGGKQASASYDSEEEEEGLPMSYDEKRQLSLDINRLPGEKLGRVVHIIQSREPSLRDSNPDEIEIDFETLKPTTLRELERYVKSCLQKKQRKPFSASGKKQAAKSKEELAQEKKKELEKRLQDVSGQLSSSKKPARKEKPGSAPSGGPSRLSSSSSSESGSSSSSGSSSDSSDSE

[9] = target: Histone acetyltransferase p300 (Homo sapiens) (UniProt Q09472); test: Inhibition of human P300 (1040 to 1161 residues) expressed in bacterial expression system at 10 uM relative to control
Histone acetyltransferase p300 (Homo sapiens), sequence (Q09472 whole entry, the tested form may be a part): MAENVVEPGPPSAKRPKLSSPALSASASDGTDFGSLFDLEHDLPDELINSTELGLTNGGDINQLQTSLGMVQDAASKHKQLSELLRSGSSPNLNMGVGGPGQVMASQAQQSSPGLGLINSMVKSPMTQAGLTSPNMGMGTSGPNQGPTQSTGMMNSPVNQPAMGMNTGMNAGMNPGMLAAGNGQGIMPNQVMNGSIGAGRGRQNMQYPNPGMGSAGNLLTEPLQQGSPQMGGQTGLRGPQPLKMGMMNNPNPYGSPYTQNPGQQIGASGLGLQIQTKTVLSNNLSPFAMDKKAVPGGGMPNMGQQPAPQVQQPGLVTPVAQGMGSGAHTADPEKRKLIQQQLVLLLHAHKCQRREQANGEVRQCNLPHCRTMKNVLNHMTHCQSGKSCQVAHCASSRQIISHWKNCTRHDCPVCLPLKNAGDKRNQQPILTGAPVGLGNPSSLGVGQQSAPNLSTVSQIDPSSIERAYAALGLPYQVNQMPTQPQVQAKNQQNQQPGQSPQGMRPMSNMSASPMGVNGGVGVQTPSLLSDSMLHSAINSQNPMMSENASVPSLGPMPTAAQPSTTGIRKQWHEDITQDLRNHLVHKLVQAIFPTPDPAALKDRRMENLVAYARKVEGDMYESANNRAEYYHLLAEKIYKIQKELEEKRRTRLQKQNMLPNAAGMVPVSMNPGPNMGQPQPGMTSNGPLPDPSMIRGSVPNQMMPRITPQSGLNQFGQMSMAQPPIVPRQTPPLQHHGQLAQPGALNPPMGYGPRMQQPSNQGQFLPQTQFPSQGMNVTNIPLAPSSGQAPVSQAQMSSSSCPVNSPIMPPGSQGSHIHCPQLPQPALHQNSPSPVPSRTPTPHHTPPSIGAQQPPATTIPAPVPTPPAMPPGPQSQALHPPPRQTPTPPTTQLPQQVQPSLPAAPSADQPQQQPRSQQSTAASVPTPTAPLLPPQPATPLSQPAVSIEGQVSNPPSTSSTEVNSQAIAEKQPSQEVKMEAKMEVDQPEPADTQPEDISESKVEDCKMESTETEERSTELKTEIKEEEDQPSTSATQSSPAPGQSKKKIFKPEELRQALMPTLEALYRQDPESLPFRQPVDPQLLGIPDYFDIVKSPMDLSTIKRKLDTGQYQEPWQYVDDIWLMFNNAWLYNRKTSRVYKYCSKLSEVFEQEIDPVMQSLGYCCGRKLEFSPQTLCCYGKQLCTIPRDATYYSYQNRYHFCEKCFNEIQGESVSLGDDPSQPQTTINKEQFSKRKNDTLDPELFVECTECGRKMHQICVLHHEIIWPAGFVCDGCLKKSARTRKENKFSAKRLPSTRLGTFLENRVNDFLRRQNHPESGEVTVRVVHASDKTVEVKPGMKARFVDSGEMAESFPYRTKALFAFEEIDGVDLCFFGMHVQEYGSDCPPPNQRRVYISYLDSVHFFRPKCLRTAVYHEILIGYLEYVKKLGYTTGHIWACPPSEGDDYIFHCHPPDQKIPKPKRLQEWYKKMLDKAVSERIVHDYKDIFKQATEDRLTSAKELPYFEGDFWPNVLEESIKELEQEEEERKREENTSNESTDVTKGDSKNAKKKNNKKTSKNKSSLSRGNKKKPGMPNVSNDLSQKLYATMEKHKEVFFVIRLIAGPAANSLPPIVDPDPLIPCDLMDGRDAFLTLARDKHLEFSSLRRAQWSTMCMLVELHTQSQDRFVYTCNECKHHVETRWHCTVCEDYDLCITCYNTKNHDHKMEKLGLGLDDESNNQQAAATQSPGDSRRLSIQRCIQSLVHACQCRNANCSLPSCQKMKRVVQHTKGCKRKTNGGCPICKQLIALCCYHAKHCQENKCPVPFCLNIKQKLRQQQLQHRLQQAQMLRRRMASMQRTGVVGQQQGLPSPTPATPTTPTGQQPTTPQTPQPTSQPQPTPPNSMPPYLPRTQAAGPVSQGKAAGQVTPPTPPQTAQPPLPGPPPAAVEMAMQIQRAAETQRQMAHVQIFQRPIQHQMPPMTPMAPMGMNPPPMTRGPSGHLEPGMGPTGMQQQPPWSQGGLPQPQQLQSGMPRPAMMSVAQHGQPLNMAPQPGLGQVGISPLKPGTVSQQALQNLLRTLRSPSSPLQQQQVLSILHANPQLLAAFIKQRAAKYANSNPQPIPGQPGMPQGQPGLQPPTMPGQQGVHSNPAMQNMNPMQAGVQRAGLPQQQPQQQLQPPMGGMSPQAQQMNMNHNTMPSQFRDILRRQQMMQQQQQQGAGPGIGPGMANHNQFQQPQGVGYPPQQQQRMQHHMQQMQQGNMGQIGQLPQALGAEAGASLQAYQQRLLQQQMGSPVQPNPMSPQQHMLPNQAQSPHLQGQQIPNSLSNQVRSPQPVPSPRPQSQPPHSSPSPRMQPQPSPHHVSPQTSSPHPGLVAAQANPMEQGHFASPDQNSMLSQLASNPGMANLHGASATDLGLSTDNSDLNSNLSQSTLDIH

[10] = target: Histone acetyltransferase KAT2B (Homo sapiens) (UniProt Q92831); test: Inhibition of human PCAF (715 to 831 residues) expressed in bacterial expression system at 10 uM relative to control
[11] = target: T1, Bromodomain testis-specific protein; test: Inhibition of human BRDT bromodomain 1 expressed in HEK293 cells at 10 uM relative to control; assay type: cell-based
[12] = target: T1, Bromodomain testis-specific protein; test: Binding affinity to human BRDT bromodomain 1 (unknown origin) expressed in Escherichia coli Bl21(DE3) at 12.5 to 100 uM by protein-observed fluorine NMR method
Method in brief: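 5-Fluorotryptophan-labeled bromodomain expressed in E. coli Bl21(DE3)+pRARE in defined medium with 5-fluoroindole, induced with 1 mM IPTG at 20 °C, Ni-purified. 19F NMR with 40−50 μM protein in 50 mM TRIS, 100 mM NaCl, 5% D2O pH 7.4, 0.05% DMSO, across varying ligand concentrations. Referenced to trifluoroacetate; 0.7 s relaxation delay, 90° flip.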

[13] = target: T4, Bromodomain-containing protein 3; test: Inhibition of BRD3 C-terminal bromodomain 2 (unknown origin) expressed in Escherichia coli Bl21(DE3) by alpha-screen assay
[14] = target: T1, Bromodomain testis-specific protein; test: Displacement of BI-BODIPY from BRDT C-terminal bromodomain 2 (unknown origin) expressed in Escherichia coli Bl21(DE3) by fluorescence polarization assay
Method in brief: (§1)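 Fluorescence anisotropy in 50 mM HEPES, 100 mM NaCl, 4 mM CHAPS pH 7.4, with 15 nM BI-BODIPY tracer and bromodomain set at 80% tracer bound. […] Percent bound was determined where displacement was incomplete.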

[15] = target: T1, Bromodomain testis-specific protein; test: Inhibition of BRDT N-terminal bromodomain 1 (unknown origin) expressed in Escherichia coli Bl21(DE3) by alpha-screen assay
[16] = target: SWI/SNF-related matrix-associated actin-dependent regulator of chromatin subfamily A member 2 (Homo sapiens) (UniProt P51531); test: Inhibition of human SMARCA2 (1377 to 1486 residues) (unknown origin) expressed in bacterial expression system at 10 uM relative to control
[17] = target: T2, Bromodomain-containing protein 4; test: Inhibition of BRD4 C-terminal bromodomain 2 (unknown origin) expressed in Escherichia coli Bl21(DE3) by alpha-screen assay
[18] = target: T3, Bromodomain-containing protein 2; test: Inhibition of human 6x-His-tagged BRD2 bromodomain 2 expressed in Escherichia coli
[19] = target: T4, Bromodomain-containing protein 3; test: Inhibition of human 6x-His-tagged BRD3 bromodomain 2 expressed in Escherichia coli
[20] = target: T2, Bromodomain-containing protein 4; test: Inhibition of BRD4 N-terminal bromodomain 1 (unknown origin) expressed in Escherichia coli Bl21(DE3) by alpha-screen assay
[21] = target: T2, Bromodomain-containing protein 4; test: Displacement of BI-BODIPY from BRD4 C-terminal bromodomain 2 (unknown origin) expressed in Escherichia coli Bl21(DE3) by fluorescence polarization assay
Method in brief: as §1

[22] = target: T2, Bromodomain-containing protein 4; details: A549, 1 uM
[23] = target: T2, Bromodomain-containing protein 4; details: A549, 10 uM
[24] = system: A549; test: Cytotoxicity against human A549 cells assessed as reduction in cell viability at 10 to 25 uM after 8 hrs by Alamar blue assay; assay type: cell-based; details: a549, 8 h
Method in brief: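 Viability of A549-NF-κB-luc cells was measured by Alamar Blue colorimetric staining, run in parallel with the luciferase reporter. Cells were dosed with serial compound dilutions at 0.5% final DMSO, TNF-α (15 ng/mL) was added 30 min after dosing, and the read was at 8 h.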

[25] = target: Mitogen-activated protein kinase 14 (Homo sapiens) (UniProt Q16539); test: Inhibition of p38alpha in human MM1S cells assessed as reduction in MSK1 phosphorylation at T581 up to 10 uM by Western blot analysis; assay type: cell-based
Mitogen-activated protein kinase 14 (Homo sapiens), sequence (Q16539 whole entry): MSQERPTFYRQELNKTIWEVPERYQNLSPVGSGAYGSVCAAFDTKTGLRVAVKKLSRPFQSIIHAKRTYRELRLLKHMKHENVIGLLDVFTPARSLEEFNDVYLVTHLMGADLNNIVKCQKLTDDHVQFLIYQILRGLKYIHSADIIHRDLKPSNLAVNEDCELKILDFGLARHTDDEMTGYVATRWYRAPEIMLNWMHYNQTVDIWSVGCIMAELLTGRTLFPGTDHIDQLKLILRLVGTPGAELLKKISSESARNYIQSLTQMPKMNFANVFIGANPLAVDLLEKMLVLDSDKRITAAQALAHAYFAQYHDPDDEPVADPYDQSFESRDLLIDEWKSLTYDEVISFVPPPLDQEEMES

[26] = target: T2, Bromodomain-containing protein 4; test: Binding affinity to BRD4 bromodomain 1 (unknown origin) expressed in Escherichia coli Bl21(DE3) by isothermal-titration calorimetry
[27] = target: Mitogen-activated protein kinase 14 (Homo sapiens) (UniProt Q16539); test: Inhibition of p38alpha in human MM1S cells assessed as reduction in MSK1 phosphorylation at T581 at 0.1 to 30 uM by Western blot analysis; assay type: cell-based
[28] = target: T2, Bromodomain-containing protein 4
[29] = target: T2, Bromodomain-containing protein 4; test: Inhibition of BRD4 bromodomain 1 in human MM1S cells assessed as reduction in c-myc levels at 0.1 to 30 uM by Western blot analysis; assay type: cell-based
Method in brief: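 MM.1S cells in RPMI-1640/10% FBS were seeded at 10^6 per well and exposed for 6 h to 0.1–30 μM compound. Lysates were run on 12.5% SDS-PAGE and blotted for c-Myc, with GAPDH as loading control. Detection by HRP secondary and ECL on X-ray film.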

**Q.** Which results are given for Fc1ccc(-c2ncn(C3CCNCC3)c2-c2ccnc(Oc3cc(F)cc(F)c3)n2)cc1?
**A.** pIC50 [1]: < 3.60; pIC50 [2]: < 3.60

**Q.** C[S+]([O-])c1ccc(-c2nc(-c3ccc(F)cc3)c(-c3ccncc3)[nH]2)cc1 (configuration not stated) was tested. Which inhibition [3] did it give?
**A.** inactive

**Q.** What does the source list for Cc1cc(C)cc(Nc2nccc(-c3c(-c4ccc(F)cc4)ncn3C3CCNCC3)n2)c1?
**A.** inhibition [4]: 40 to 50%; pIC50 [1]: 5.46; Activity [5]: Non-Toxic; pIC50 [6]: 4.17; pIC50 [7]: 4.54; pIC50 [8]: 4.95; inhibition [9]: 40 to 50%; inhibition [10]: 40 to 50%; inhibition [11]: 50%; Activity [12]: Active; pIC50 [13]: < 4.00; inhibition [14]: inactive; pIC50 [15]: 5.28; pIC50 [2]: < 3.60; inhibition [16]: 40 to 50%

**Q.** With Cc1cc(C)cc(Nc2nccc(-c3c(CO)nnn3C3CCNCC3)n2)c1 as the compound, how does the pIC50 [6] read?
**A.** 3.59

**Q.** What about the pIC50 [7] of the same compound?
**A.** < 3.60

**Q.** What about the pIC50 [8] of the same compound?
**A.** 3.70

**Q.** What about the pIC50 [13] of the same compound?
**A.** 3.51

**Q.** And the pIC50 [17]?
**A.** 3.99

**Q.** And the pIC50 [15]?
**A.** 3.96

**Q.** Which inhibition [14] does the source give for CC[C@@H]1C(=O)N(C)c2cnc(Nc3ccc(C(=O)NC4CCN(C)CC4)cc3OC)nc2N1C1CCCC1 here?
**A.** Active

**Q.** Which results are given for CC(=O)NCCCCn1c2c(c3ccccc31)C(=O)NCC2?
**A.** pKd [18]: < 4.12; pKd [19]: < 4.12

**Q.** What does the source list for Cc1cc(C)cc(Nc2nccc(-c3c(C)nnn3C3CCNCC3)n2)c1?
**A.** pIC50 [6]: 4.92; pIC50 [7]: 5.74; pIC50 [8]: 6.11; pIC50 [13]: 5.62; pIC50 [17]: 6.25; pIC50 [20]: 5.89; pIC50 [15]: 5.80

**Q.** For COc1cc(OC)c2c(=O)[nH]c(-c3cc(C)c(OCCO)c(C)c3)nc2c1, which inhibition [21] is on record?
**A.** Active

**Q.** And the inhibition [22]?
**A.** 40%

**Q.** What about the inhibition [23] of the same compound?
**A.** 25%

**Q.** For C[S+]([O-])c1ccc(-c2nc(-c3ccncc3)c(-c3ccc(F)cc3)[nH]2)cc1 (configuration not stated) [SB-203580], which Activity [24] is on record?
**A.** Non-Toxic

**Q.** Which inhibition [25] does the source give for Cc1sc2c(c1C)C(c1ccc(Cl)cc1)=N[C@@H](CC(=O)OC(C)(C)C)c1nnc(C)n1-2 here?
**A.** inactive

**Q.** For NC(=O)c1ccc(N(C(N)=O)c2c(F)cccc2F)nc1-c1ccc(F)cc1F [VX-702], which inhibition [3] is on record?
**A.** inactive

**Q.** And the Activity [24]?
**A.** Non-Toxic

**Q.** Cc1ccc(Nc2nccc(-c3c(-c4ccc(F)cc4)ncn3C3CCNCC3)n2)cc1C was tested. Which pKd [26] did it give?
**A.** 5.74

**Q.** What about the pIC50 [1] of the same compound?
**A.** 5.33

**Q.** And the inhibition [27]?
**A.** Active

**Q.** And the inhibition [21]?
**A.** inactive

**Q.** And the Activity [5]?
**A.** Non-Toxic

**Q.** And the pIC50 [28]?
**A.** < 3.60

**Q.** What about the inhibition [14] of the same compound?
**A.** inactive

**Q.** What about the inhibition [29] of the same compound?
**A.** Active

**Q.** What about the pIC50 [2] of the same compound?
**A.** < 3.60

**Q.** Cc1cc(C)cc(Nc2nccc(-c3c(-c4ccc(F)cc4)nnn3C3CCNCC3)n2)c1 was tested. Which pIC50 [6] did it give?
**A.** 4.52

**Q.** What about the pIC50 [7] of the same compound?
**A.** 4.37

**Q.** And the pIC50 [8]?
**A.** 4.29

**Q.** And the pIC50 [13]?
**A.** 3.96

**Q.** What about the pIC50 [17] of the same compound?
**A.** 4.12

**Q.** What about the pIC50 [20] of the same compound?
**A.** 4.57

**Q.** And the pIC50 [15]?
**A.** 4.44
